# This is a sample that favours compounds with a hit; in the whole collection about 12% have one here.
# ABCB1 block – inhibitors of human ABCB1 transporter, ABCG2 counter-screen. CCRF-Adr cells, JC-1 efflux, flow cytometry. hit rate 0.067% among 190,000. AID 1326. inhibition, % at 6.6 µM; in the data active = inhibition above about 40%;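 note: 0% = vehicle and 100% = reference inhibitor; higher value means more JC-1 retained so stronger ABCB1 efflux block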
# RAM inhibit – inhibitors of the yeast RAM network | hit rate 1.8% among 190,000 | inhibition, % at 50 µM | S. cerevisiae dse1pr::URA3 reporter, 5-FOA growth OD615, 2 d; analog-sensitive cbk1-as2 kinase mutant strain | AID 868;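 active = inhibition above a set limit, 3 SD over mean compound inhibition, cut at about 8.4% in these data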;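 note: 0% = DMSO-only wells with no growth and 100% = 10 µM 1-NA-PP1 full growth; inhibition rescues growth on 5-FOA so higher OD means more RAM inhibition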
# WT yeast gro inh – growth inhibition of WT yeast, mitochondrial fusion screen; mitochondrial fusion phenotypic screen, WT strain; AID 1362; inhibition, % at 10 µM; hit rate 2.1% among 190,000; in the data active = inhibition above about 58%; tested in S. cerevisiae
# L major viab – Leishmania major promastigote growth inhibition | Leishmania major promastigotes, resazurin fluorescence viability | hit rate 9% among 200,000 | inhibition, % at 10 µM; in the data active = inhibition above about 50%;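 note: promastigotes grown with compound for 44 hours at 28 °C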
# ABCG2 inh – human ABCG2 inhibition, ABCB1 as counter-screen; hit rate 0.1% among 190,000; Q9UNQ0; inhibition, % at 6.6 µM; IgMXP3 cells, JC-1 efflux, flow cytometry;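 active = inhibition above 80%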;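 note: 0% = DMSO and 100% = nicardipine control wells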
# Target sequence (Q9UNQ0 whole entry, looked up): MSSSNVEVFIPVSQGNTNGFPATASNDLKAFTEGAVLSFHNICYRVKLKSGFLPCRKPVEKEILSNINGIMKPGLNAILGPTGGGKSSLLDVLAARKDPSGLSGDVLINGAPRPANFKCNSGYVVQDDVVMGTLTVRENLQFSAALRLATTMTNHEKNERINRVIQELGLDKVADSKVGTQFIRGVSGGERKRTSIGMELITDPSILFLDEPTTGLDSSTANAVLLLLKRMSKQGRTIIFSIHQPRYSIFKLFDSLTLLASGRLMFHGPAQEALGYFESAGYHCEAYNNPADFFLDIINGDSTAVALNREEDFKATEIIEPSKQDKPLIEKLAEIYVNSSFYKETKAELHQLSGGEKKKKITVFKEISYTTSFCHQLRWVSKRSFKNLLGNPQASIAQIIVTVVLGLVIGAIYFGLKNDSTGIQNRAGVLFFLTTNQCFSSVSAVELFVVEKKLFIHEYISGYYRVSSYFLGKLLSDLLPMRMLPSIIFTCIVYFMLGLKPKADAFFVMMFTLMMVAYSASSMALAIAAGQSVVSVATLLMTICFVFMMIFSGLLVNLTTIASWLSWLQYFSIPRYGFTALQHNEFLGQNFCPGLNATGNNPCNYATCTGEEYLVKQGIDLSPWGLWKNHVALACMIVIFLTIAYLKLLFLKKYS
#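 Times: 10 min at 25 °C | Test system: Two drug-resistant human cell lines, ABCG2 and ABCB1 | Quantity: 3 million cells/mL final, two lines in 1:1 ratio | Signal: Flow cytometry, 530 nm JC-1 signal | Dosing: Compound at 6.6 µM | Controls: Nicardipine and DMSO wells | Reagent: JC-1 as fluorescent efflux pump substrate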
# Active calls of the source: *; . = no result given.
SMILES,ABCB1 block,RAM inhibit,WT yeast gro inh,L major viab,ABCG2 inh
O=C(N/N=C\c1ccc(-c2cccc(Cl)c2)o1)C(=O)NC1CCCC1,0,4,9,2,6
Cc1cc(OCCN2CCOCC2)ccc1[N+](=O)[O-],0,-1,-21,47,-1
COc1ccc(-c2nc(CCl)cs2)cc1OC,0,0,3,14,4
O=C(NCc1ccccn1)C1CCN(C(=O)c2cc3sccc3n2Cc2ccc(F)cc2)CC1,3,1,7,9,2
CCOc1ccccc1CNCCOC,0,-1,17,-1,6
Cc1c(C(=O)NN2CCCCC2)nn(-c2ccc(Cl)cc2Cl)c1-c1ccc(I)cc1,.,.,81*,.,10
O=C1c2ccccc2C(=O)N1/N=C/c1ccc(O)c(O)c1,0,1,-13,-5,3
Cc1ccc(-n2nc(C)c(/C=N/NC(=O)c3cccnc3)c2Cl)cc1,0,1,-19,57*,3
COc1cc(C(=O)Oc2cc(C)cc(C)c2)cc(OC)c1OC,0,3,-12,-7,0
O=C(c1cc2ccccc2oc1=O)N(c1ccc(Cl)cc1)C1C=CS(=O)(=O)C1 (stereo not given),1,1,0,61*,4
Cc1ccc(C(=O)N2CCOCC2)c(F)c1F,0,0,-9,-9,2
CC1CCCN(C(=S)Nc2ccc(F)cc2)C1 (stereo not given),1,0,9,-1,4
COc1ccc(/C=C/C(=O)c2ccc(O)cc2)cc1COc1ccc(F)cc1,-1,6,90*,97*,43
CNc1ccccc1C(=O)OCC(=O)c1ccccc1,0,1,-2,-9,4
S=C(Nc1ccc(N2CCOCC2)cc1)Nc1ccc2snnc2c1,0,-1,6,25,2
COc1cc(/C=N/Nc2nc(C)cc(=O)[nH]2)ccc1OC(=O)c1cccnc1,1,2,7,-3,2
CC1=CC(C)(C)Nc2ccc(OS(=O)(=O)c3ccc(C)cc3)cc21,0,8,21,94*,2
Cc1ccc(S(=O)(=O)c2nnn3c2nc(Nc2cccc(C)c2)c2ccccc23)cc1,0,5,1,4,0
COc1ccc(CN(C(=O)Cn2nnc(-c3ccc(C)o3)n2)C(C(=O)NCC2CCCO2)c2ccco2)cc1 (stereo not given),0,9.1*,-6,28,-1
Cc1ccc(-n2ncc(C(=O)Nc3ccc(Cl)cc3)c2C2CCNCC2)cc1C,-1,-1,-13,99*,14
Cc1cc(C)nc(NS(=O)(=O)c2ccc(NC(=S)NC(=O)c3cccnc3)cc2)n1,0,0,4,-10,0
Cn1ccnc1SCC(=O)Nc1cc(S(=O)(=O)N2CCOCC2)ccc1Cl,1,2,-6,62*,5
O=S(=O)(NCc1ccco1)c1ccc(S(=O)(=O)N2CCCCC2)cc1,0,0,-12,2,-1
Cc1ccc(NCc2nc3ccccc3n2CCOc2ccccc2)cc1,0,-1,63*,38,30
Cc1cccc(C)c1NC(=O)CCCSc1nnc(-c2ccc(Cl)cc2)n1-c1ccccc1,3,5,36,56*,6
SMILES,ABCB1 block,RAM inhibit,WT yeast gro inh,L major viab,ABCG2 inh
CC(O)C(NS(=O)(=O)c1ccc(Cl)cc1)C(=O)OCC(=O)c1c[nH]c2ccccc12 (stereo not given),-1,0,10,12,2
O=C(CSc1ncnc2c(-c3ccc(Cl)cc3)nsc12)c1ccccc1,0,6,78*,0,8
COc1ccccc1N1CCN(C(=O)c2oc3ccc(Br)cc3c2C)CC1,1,2,79*,-5,2
CC(C)CC(=O)NC(NC(=S)Nc1ccccc1)C(Cl)(Cl)Cl (stereo not given),1,4,10,19,1
CSc1ccccc1C(=O)C1CCCN(Cc2cnn(-c3ccccc3)c2)C1 (stereo not given),2,-1,22,73*,0
O=C(CN1CCC(O)(c2ccc3c(c2)OCO3)CC1)OC1CCCCC1,0,0,20,97*,1
COc1ccc(C2SCCN2C(=S)Nc2ccc(Cl)cc2)cc1 (stereo not given),0,1,24,41,3
CCCCOP(=O)(OCCCC)C1(NS(=O)(=O)c2ccccc2)C=CC(=O)c2ccccc21 (stereo not given),4,5,-2,100*,-19
COc1ccc(S(=O)(=O)NC2CCCCC2)cc1C,1,-1,-11,-6,22
Cc1cc(SCC(=O)N/N=C/c2ccc(O)cc2O)c(C)cc1Br,0,0,-12,100*,5
CC(C)Cn1c(-c2ccc(Br)cc2)c[nH]c1=S,2,1,41,-2,1
COc1ccc(OCCCC(=O)Nc2nc(-c3ccccn3)cs2)cc1,1,2,54,100*,8
CC(C)NC(=O)CSc1nnc(-c2ccncc2)n1-c1ccccc1,0,0,-4,2,2
CC(=O)N(C)c1ccc(C(O)(C(F)(F)F)C(F)(F)F)cc1,0,1,9,99*,4
CCO[C@H]1OC(C(=O)NCc2ccccc2)=C[C@@H](c2ccc(C(F)(F)F)cc2)[C@@H]1CCCO,2,3,27,53*,12
CCOc1ccc(C2=C(C=Nc3c(C)n(C)n(-c4ccccc4)c3=O)C(c3ccc(F)cc3)c3ccccc3O2)cc1 (stereo not given),0,8.5*,17,57*,6
CCc1ccc(NC(=O)c2cc3c(C)nc4ccccc4c3o2)cc1,0,-1,63*,-1,-1
COc1ccccc1NC(=O)COc1ccc(C(F)(F)F)cc1[N+](=O)[O-],.,.,.,-7,.
CC1(C)C2CCC(C2)C1(C)NC(=O)CN1CCN(Cc2ccccc2)CC1 (stereo not given),2,1,-12,81*,4
COCCNCCCCSc1ccc(Cl)cc1,0,2,8,92*,0
O=C(Nc1ccc(Cl)c(Cl)c1)Nc1ccc(Br)cc1F,0,7,81*,0,-4
O=C(COC(=O)/C=C/c1ccc(Cl)cc1)Nc1ccc2c(c1)OCCO2,1,4,-5,51*,8
Fc1ccc(NC(=S)NCCc2ccc(Cl)cc2)cc1,0,-1,57,17,1
Cc1cc(C)c(S(=O)(=O)c2c(C)cccc2C)c(Cl)n1,0,0,16,100*,2
CCCCCCn1c(=O)c(Cc2ccccc2)c(O)c2ccccc21,0,7,-4,20,1
COc1ccc(N2C(=O)C(CC(=O)Nc3ccccc3)N(CCc3ccc(OC)c(OC)c3)C2=O)cc1 (stereo not given),2,4,0,14,4
Cc1nn(-c2ccccc2)c(N2CCCC2)c1/C=N/n1cnc2scc(-c3ccccc3)c2c1=O,3,5,2,56*,6
COc1ccc(C(=O)Nc2ccc(C3CC3(Cl)Cl)cc2)cc1 (stereo not given),1,6,-1,-4,17
